15 molecules from ChEMBL document CHEMBL2375292, “Biaryl tetrazolyl ureas as inhibitors of endocannabinoid metabolism: modulation at the N-portion and distal phenyl ring” (Eur J Med Chem, 2013) can be followed below.

Assay [1] has as its target T1, Transient receptor potential cation channel subfamily A member 1 (Rattus norvegicus, UniProt Q6RI86). The experiment in a line: Agonist activity at rat TRPA1 receptor expressed in HEK293 cells assessed as increase in intracellular Ca2+ concentration by spectrofluorimetric analysis. The class given is cell-based. In outline:
(§1)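 HEK293 cells stably transfected with human TRPV1 or rat TRPA1 cDNA (pcDNA3, G-418 selection) were loaded 1 h at room temperature with Fluo-4-AM, washed and suspended in Tyrode's buffer pH 7.4. [Ca²⁺]i was read by stirred-cuvette spectrofluorimetry before and after adding test compound at various concentrations. Signal from untransfected cells was subtracted. Efficacy was taken as percent of ionomycin (4 µM) for TRPV1 and percent of allyl isothiocyanate (100 µM) for TRPA1; EC50 was also derived.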

The target in assay [2] is Transient receptor potential cation channel subfamily A member 1 (Rattus norvegicus) (UniProt Q6RI86). In words: Agonist activity at rat TRPA1 receptor expressed in HEK293 cells assessed as increase in intracellular Ca2+ concentration by spectrofluorimetric analysis relative to allyl isothiocyanate. Format: cell-based. In a few lines:
as §1

In assay [3] the target is T2, Transient receptor potential cation channel subfamily V member 1 (Homo sapiens, UniProt Q8NER1). The experiment in a line: Antagonist activity at human TRPV1 receptor expressed in HEK293 cells assessed as inhibition of capsaicin-induced intracellular Ca2+ elevation incubated for 5 mins prior to capsaicin-stimulation by spectrofluorimetric analysis. Format: cell-based. In a few lines:
(§2)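 Fluo-4-loaded HEK293 cells stably expressing human TRPV1 or rat TRPA1, in Tyrode's buffer pH 7.4, received test compound in the cuvette 5 min before agonist: capsaicin 0.1 µM for TRPV1, AITC 100 µM for TRPA1. The [Ca²⁺]i rise with agonist alone was set to 100%. IC50 came from a variable-slope sigmoidal fit. Untransfected-cell signal was subtracted.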

Assay [4] has as its target T2, Transient receptor potential cation channel subfamily V member 1. In words: Agonist activity at human TRPV1 receptor expressed in HEK293 cells assessed as increase in intracellular Ca2+ concentration by spectrofluorimetric analysis. The class given is cell-based. In a few lines: as §1
Assay [5] shares this target. In words: Agonist activity at human TRPV1 receptor expressed in HEK293 cells assessed as increase in intracellular Ca2+ concentration by spectrofluorimetric analysis relative to ionomycin. The class given is cell-based. In a few lines:
as §1

A further assay deals with T3, Monoglyceride lipase (Homo sapiens, UniProt Q99685).
T3 sequence (Q99685 whole entry): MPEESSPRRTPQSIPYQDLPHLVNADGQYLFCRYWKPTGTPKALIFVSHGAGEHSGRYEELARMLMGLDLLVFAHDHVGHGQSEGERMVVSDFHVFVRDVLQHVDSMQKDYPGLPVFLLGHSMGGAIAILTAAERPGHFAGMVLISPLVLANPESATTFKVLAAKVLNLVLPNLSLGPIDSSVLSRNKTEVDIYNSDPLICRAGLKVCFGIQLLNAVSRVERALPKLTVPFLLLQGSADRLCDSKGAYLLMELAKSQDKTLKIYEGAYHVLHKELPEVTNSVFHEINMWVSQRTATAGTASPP
In words: Inhibition of MAGL (unknown origin) expressed in African green monkey COS7 cell cytosolic fraction assessed as [3H]2-AG hydrolysis to [3H]arachidonic acid after 20 mins by beta counting analysis. On the set-up: species or system COS-7.

The target in assay [6] is T4, Fatty-acid amide hydrolase 1 (Rattus norvegicus, UniProt P97612).
T4 sequence (P97612 whole entry): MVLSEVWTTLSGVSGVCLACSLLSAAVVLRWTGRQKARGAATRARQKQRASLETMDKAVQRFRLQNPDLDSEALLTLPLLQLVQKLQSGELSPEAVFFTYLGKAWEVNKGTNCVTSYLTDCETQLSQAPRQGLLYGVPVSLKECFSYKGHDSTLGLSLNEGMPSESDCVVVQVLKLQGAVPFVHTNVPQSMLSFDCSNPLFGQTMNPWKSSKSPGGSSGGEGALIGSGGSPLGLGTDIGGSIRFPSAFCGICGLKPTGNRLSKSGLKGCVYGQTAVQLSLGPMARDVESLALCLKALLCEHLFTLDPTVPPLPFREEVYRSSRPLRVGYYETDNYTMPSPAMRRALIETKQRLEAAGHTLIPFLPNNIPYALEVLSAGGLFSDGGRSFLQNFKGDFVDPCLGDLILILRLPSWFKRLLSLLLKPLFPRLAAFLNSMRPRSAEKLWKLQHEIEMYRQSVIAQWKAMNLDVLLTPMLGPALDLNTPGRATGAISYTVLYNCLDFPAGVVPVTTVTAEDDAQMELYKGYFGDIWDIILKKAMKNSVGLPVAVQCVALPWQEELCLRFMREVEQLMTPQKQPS
The experiment in a line: Inhibition of FAAH in rat brain membranes assessed as [14C]AEA hydrolysis to [14C]Ethanolamine after 30 mins by scintillation counting analysis. The class given is cell membranes. In a few lines: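 Rat brain membranes were incubated with [¹⁴C]AEA in 50 mM Tris-HCl pH 9 for 30 min at 37 °C. Released [¹⁴C]ethanolamine in the aqueous phase was counted by scintillation after CHCl₃/CH₃OH 2/1 extraction. IC50 was the concentration giving 50% inhibition.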

Assay [7] deals with T1, Transient receptor potential cation channel subfamily A member 1. The experiment in a line: Antagonist activity at rat TRPA1 receptor expressed in HEK293 cells assessed as inhibition of allyl isothiocyanate-induced intracellular Ca2+ elevation incubated for 5 mins prior to allyl isothiocyanate-stimulation by spectrofluorimetric analysis. Format: cell-based. In a few lines:
as §2

T2 sequence (Q8NER1 whole entry): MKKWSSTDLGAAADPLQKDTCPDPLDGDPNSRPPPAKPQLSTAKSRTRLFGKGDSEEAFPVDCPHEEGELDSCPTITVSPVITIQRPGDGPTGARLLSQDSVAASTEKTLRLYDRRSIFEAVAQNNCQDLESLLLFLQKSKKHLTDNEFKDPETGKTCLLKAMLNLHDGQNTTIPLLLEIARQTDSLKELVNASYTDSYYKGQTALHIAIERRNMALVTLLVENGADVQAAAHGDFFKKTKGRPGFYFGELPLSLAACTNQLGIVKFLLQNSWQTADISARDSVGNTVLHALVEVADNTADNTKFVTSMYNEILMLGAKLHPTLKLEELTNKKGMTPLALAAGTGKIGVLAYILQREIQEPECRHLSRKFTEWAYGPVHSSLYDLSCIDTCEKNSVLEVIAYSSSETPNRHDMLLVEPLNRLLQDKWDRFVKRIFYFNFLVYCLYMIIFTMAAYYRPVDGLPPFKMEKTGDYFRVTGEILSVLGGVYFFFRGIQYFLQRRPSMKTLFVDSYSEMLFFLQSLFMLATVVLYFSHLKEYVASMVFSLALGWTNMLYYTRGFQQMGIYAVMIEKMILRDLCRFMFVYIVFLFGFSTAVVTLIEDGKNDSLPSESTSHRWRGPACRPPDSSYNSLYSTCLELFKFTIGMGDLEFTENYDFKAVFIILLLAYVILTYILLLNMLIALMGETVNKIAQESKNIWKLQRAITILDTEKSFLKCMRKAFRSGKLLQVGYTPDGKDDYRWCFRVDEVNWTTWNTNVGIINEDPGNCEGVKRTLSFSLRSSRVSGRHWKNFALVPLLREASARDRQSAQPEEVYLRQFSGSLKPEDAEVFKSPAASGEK
T1 sequence (Q6RI86 whole entry): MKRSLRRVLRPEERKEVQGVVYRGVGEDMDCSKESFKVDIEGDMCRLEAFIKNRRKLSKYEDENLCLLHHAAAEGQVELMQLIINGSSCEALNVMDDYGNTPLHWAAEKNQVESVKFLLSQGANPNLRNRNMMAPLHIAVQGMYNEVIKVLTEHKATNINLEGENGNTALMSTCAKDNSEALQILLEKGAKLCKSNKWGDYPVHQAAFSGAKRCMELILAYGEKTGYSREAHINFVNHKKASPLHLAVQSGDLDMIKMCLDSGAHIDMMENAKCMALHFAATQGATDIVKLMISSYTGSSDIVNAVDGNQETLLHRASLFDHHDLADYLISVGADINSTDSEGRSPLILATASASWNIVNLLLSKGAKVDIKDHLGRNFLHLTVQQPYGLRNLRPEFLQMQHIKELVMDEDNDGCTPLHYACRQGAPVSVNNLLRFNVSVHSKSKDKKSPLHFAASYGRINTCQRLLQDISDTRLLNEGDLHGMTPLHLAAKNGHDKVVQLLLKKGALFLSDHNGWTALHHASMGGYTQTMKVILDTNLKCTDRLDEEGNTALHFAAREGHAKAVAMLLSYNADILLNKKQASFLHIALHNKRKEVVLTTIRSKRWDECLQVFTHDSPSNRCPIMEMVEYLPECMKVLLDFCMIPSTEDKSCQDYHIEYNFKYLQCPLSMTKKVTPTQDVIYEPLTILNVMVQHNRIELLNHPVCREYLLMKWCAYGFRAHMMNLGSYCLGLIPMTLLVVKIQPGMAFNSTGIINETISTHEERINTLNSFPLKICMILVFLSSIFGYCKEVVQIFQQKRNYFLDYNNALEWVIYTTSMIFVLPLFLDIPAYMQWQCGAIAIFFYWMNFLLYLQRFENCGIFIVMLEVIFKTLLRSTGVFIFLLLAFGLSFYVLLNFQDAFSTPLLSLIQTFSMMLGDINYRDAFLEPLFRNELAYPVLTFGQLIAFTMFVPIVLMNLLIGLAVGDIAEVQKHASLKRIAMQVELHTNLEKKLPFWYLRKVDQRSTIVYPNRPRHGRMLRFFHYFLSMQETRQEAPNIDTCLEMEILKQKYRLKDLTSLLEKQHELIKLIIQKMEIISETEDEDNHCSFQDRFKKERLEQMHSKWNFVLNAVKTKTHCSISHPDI
Transient receptor potential cation channel subfamily A member 1 (Rattus norvegicus), sequence (Q6RI86 whole entry): as above

As for `O=C(N1CCCCC1)n1nnnc1Cc1ccc(-c2ccccc2)cc1`, the EC50 (usually the midpoint of the concentration-response curve) came to 6.5 µM in assay [1] and 5.9 µM in assay [4]. The Efficacy in assay [2] turned out to be 106%; in assay [5], 67.4%. For the same molecule, the IC50 – broadly, the concentration that gives 50% inhibition – was 22.6 µM in assay [3], greater than 1 µM at Monoglyceride lipase, 0.0382 µM in assay [6] and 12.5 µM in assay [7].
For `CN(C(=O)n1nnnc1Cc1ccc(-c2ccccc2)cc1)C1CCCCC1`, the EC50 in assay [1] stood at 4.9 µM; in assay [4], 13.4 µM. Also, the Efficacy is 84.7% in assay [2] and 45.6% in assay [5]. Moreover, the concentration for half-maximal inhibition (IC50) in assay [3] is 18.3 µM; on Monoglyceride lipase it was greater than 1 µM; in assay [6] it was 0.725 µM; in assay [7], 14.9 µM.
As to `CN(C)C(=O)n1nnnc1Cc1ccc(-c2cccc(O)c2)cc1`, the 50% effective concentration (EC50) in assay [1] was found to be 26.8 µM; in assay [4] it was 25 µM. Moreover, the Efficacy was 35.7% in assay [2] and 20% in assay [5]. Further, the half-inhibitory concentration (IC50) was 67.4 µM in assay [3], 0.003 µM in assay [6] and greater than 100 µM in assay [7].
Regarding `CN(Cc1ccc2ccccc2c1)C(=O)n1nnnc1Cc1ccc(-c2ccccc2)cc1`, the EC50 in assay [1] came to 13.5 µM; in assay [4], 2.5 µM. Further, the Efficacy stood at 53.9% in assay [2] and 34.1% in assay [5]. Further, the IC50 is 7.6 µM in assay [3], greater than 1 µM on Monoglyceride lipase, 0.0867 µM in assay [6] and 15 µM in assay [7].
As to `Cc1ccc(-c2ccc(Cc3nnn(C(=O)N(C)C)n3)cc2)cc1`, the values for the half-maximal effective concentration (EC50) in assay [1] and in assay [4] were 10.3 µM and 4.8 µM, respectively. Besides, the results for the Efficacy in assay [2] and in assay [5] were 275% and 33.3%, respectively. In addition, the half-maximal inhibitory concentration (IC50) in assay [3] was determined as 20.6 µM; in assay [6], 0.0462 µM; in assay [7] it was 10.5 µM.
In the case of `Cc1ccc(-c2ccc(Cc3nnnn3C(=O)N(C)C)cc2)cc1`, the concentration for a half-maximal effect (EC50) turned out to be 19.7 µM in assay [1] and 22.5 µM in assay [4]. Moreover, the Efficacy turned out to be 388% in assay [2] and 28% in assay [5]. In addition, the IC50 was greater than 100 µM in assay [3], greater than 1 µM on Monoglyceride lipase, 0.0071 µM in assay [6] and 15.9 µM in assay [7].
For `CN(C)C(=O)n1nnnc1Cc1ccc(-c2ccc(O)cc2)cc1`, in assay [1], the EC50 is 21.7 µM. Also, the Efficacy is 40.5% in assay [2] and less than 10% in assay [5]. Besides, the 50% inhibitory concentration (IC50) was greater than 100 µM in assay [3], greater than 1 µM on Monoglyceride lipase, 0.0167 µM in assay [6] and greater than 100 µM in assay [7].
Turning to `CN(CCCCc1ccccc1)C(=O)n1nnnc1Cc1ccc(-c2ccccc2)cc1`, the EC50 amounted to 20.1 µM in assay [1] and 1.5 µM in assay [4]. For the same molecule, the Efficacy in assay [2] came out at 89.9%; in assay [5], 45.7%. The IC50 in assay [3] is 7.1 µM; at Monoglyceride lipase, greater than 1 µM; in assay [6] it was 0.0213 µM; in assay [7] it was 83.7 µM.
Consider `CN(Cc1ccc2ccccc2c1)C(=O)n1nnc(Cc2ccc(-c3ccccc3)cc2)n1`, for which the Efficacy in assay [2] was less than 10%; in assay [5], 36.1%. Also, the 50% inhibitory concentration (IC50) was determined as 4.5 µM in assay [3], 0.0169 µM in assay [6] and 24.3 µM in assay [7]. Further, the EC50 in assay [4] stood at 11.9 µM.
As for `CN(CCCCc1ccccc1)C(=O)n1nnc(Cc2ccc(-c3ccccc3)cc2)n1`, the Efficacy in assay [2] was less than 10%; in assay [5], 15.9%. The concentration for half-maximal inhibition (IC50) was 47.6 µM in assay [3], 0.0116 µM in assay [6] and 92.1 µM in assay [7]. The half-maximal effective concentration (EC50) in assay [4] turned out to be 1.7 µM.
`CN(C)C(=O)n1nnnc1Cc1ccc(-c2cccc(C(N)=O)c2)cc1`: the EC50 in assay [1] came out at 50.1 µM; in assay [4] it was 32.3 µM. In addition, the Efficacy in assay [2] stood at 30.7%; in assay [5], 21.3%. Further, the half-inhibitory concentration (IC50) was greater than 100 µM in assay [3], greater than 1 µM at Monoglyceride lipase, 0.011 µM in assay [6] and greater than 100 µM in assay [7].
Consider `CN(C)C(=O)n1nnnc1Cc1ccc(-c2ccccc2O)cc1`, for which the EC50 in assay [1] was 59.7 µM. Besides, the Efficacy was 228% in assay [2] and less than 10% in assay [5]. In addition, the IC50 in assay [3] was greater than 100 µM; on Monoglyceride lipase it was greater than 1 µM; in assay [6] it was 0.0156 µM; in assay [7], greater than 100 µM.
Take `O=C(N1CCCCC1)n1nnc(Cc2ccc(-c3ccccc3)cc2)n1`: the concentration for a half-maximal effect (EC50) was 3.7 µM in assay [1] and 1.8 µM in assay [4]. In addition, the Efficacy in assay [2] is 130%; in assay [5], 66.7%. In addition, the IC50 was 7.4 µM in assay [3], 0.0681 µM in assay [6] and 21.5 µM in assay [7].
For the molecule `CN(C)C(=O)n1nnc(Cc2ccc(-c3ccccc3)cc2)n1`, the EC50 in assay [1] turned out to be 20.1 µM; in assay [4], 5 µM. The figures for the Efficacy in assay [2] and in assay [5] were 186% and 14.5%, respectively. Besides, the half-inhibitory concentration (IC50) in assay [3] was found to be 31.3 µM; in assay [7] it was 11.2 µM.
On to `CN(C)C(=O)n1nnnc1Cc1ccc(-c2ccc(CO)cc2)cc1`, for which the EC50 in assay [1] stood at 24.2 µM. The Efficacy in assay [2] is 58.7%; in assay [5], less than 10%. In addition, the concentration for half-maximal inhibition (IC50) was greater than 100 µM in assay [3], greater than 1 µM on Monoglyceride lipase, 0.0374 µM in assay [6] and 52.6 µM in assay [7].
